Test [1] has as its system Canis familiaris. Put plainly: Compound was tested for diuretic activity in dogs at 5 mg/kg dose after intravenous administration measured as microequivalent of K+/minute; 5/19 (Control/Drug treated). In kind it is functional, Canis lupus familiaris, Urine. In a few lines:
(§1)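 Intravenous dog clearance study. A priming iv injection of 1.5 mL/kg isoosmotic pH 7.4 phosphate buffer (20 mg PO4/kg) was given first. This was followed by infusion of 3 mL/min pH 7.4 buffer containing 4% mannitol (6.9 mg PO4/min) throughout the experiment. Urinary Na+, K+ and Cl- were measured by standard methods. Each value is the mean of the two highest consecutive 15-min collections.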

Test [2] relates to Pan troglodytes. Kind of test: Compound was tested for natriuretic activity in chimpanzee at 5 mg/kg dose activity is measured as microequivalent of Na+/minute; muequiv of Na+/min. In kind it is functional. Put shortly:
(§2)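 Inulin iv gave GFR; urate and inulin clearances and Na+, K+, Cl- excretion were measured by AutoAnalyzer. Controls were three 20-min periods; compound was given orally in aqueous solution via nasal catheter. Response was the mean of eight 15-20 min periods, reported as treatment minus control from single experiments.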

In test [3] the test system is Rattus norvegicus. Put plainly: Natriuretic activity in rats at 81 mg/kg of dosage; mequiv of Na. It counts as functional. Put shortly: (§3)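 Rats housed three per metabolism cage received placebo vehicle or compound as a suspension in a final volume of 5.0 mL orally, with placebo groups run concurrently. Urine was collected over 0–5 h and analysed for Na+, K+ and Cl− by standard methods. Values are mequiv per cage, given as geometric means of three cages per dose level.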

The subject of test [4] is Canis familiaris. Put plainly: Compound was tested for diuretic activity in dogs at 5 mg/kg dose after oral administration measured as microequivalent of Cl-/minute. It counts as functional, Canis lupus familiaris, Urine. Put shortly:
(§4)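 Oral dog test: water loading (250 mL po, then 500 mL 1 h later). One hour later bladders were emptied by catheter and compound or placebo given in gelatin capsules. Dogs were kept in metabolism cages. Voided urine plus catheterized bladder urine was pooled at 5 h, and Na+, K+ and Cl- were measured by standard methods. Geometric means are reported.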

In test [5] the test system is Rattus norvegicus. Put plainly: Natriuretic activity in rats at 27 mg/kg of dosage; mequiv of Na. It counts as functional. In a few lines: as §3
Test [6] relates to Rattus norvegicus. Put plainly: Natriuretic activity in rats at 3 mg/kg of dosage; mequiv of Na. It counts as functional. In a few lines: as §3
Test [7] deals with Canis familiaris. Put plainly: Diuretic activity in dogs following 5 mg/kg oral administration.
Test [8] concerns Canis familiaris. Kind of test: Compound was tested for diuretic activity in dogs at 5 mg/kg dose after intravenous administration measured as microequivalent of Cl-/minute; 9/510 (Control/Drug treated). It counts as functional, Canis lupus familiaris, Urine. Put shortly: as §1
The test system of test [9] is Canis familiaris. Put plainly: Compound was tested for diuretic activity in dogs at 5 mg/kg dose after oral administration measured as microequivalent of K+/minute. In kind it is functional, Canis lupus familiaris, Urine. In a few lines: as §4
Test [10] can be described thus: Compound was tested for natriuretic activity in chimpanzee at 5 mg/kg dose activity is measured as ratio of clearance of urate / […]; Curate/Cinulin. It counts as functional. In a few lines: as §2
Test [11] relates to Canis familiaris. Kind of test: Compound was tested for diuretic activity in dogs at 5 mg/kg dose after oral administration measured as microequivalent of Na+/minute. It counts as functional, Canis lupus familiaris, Urine. In a few lines:
as §4

Test [12] deals with Rattus norvegicus. Put plainly: Natriuretic activity in rats at 9 mg/kg of dosage; mequiv of Na. In kind it is functional. Put shortly: as §3
In test [13] the test system is Canis familiaris. Kind of test: Compound was tested for diuretic activity in dogs at 5 mg/kg dose after intravenous administration measured as microequivalent of Cl-/minute (Control/Drug treated). It counts as functional, Canis lupus familiaris, Urine. The settings on record: in the assay text read “oral” for “intravenous”.
Test [14] concerns Canis familiaris. Kind of test: Compound was tested for diuretic activity in dogs at 5 mg/kg dose after oral administration measured as microequivalent of Na+/minute.
Test [15] has as its system Canis familiaris. Put plainly: Compound was tested for diuretic activity in dogs at 5 mg/kg dose after intravenous administration measured as microequivalent of K+/minute (Control/Drug treated). It counts as functional, Canis lupus familiaris, Urine. The settings on record: in the assay text read “oral” for “intravenous”.
In test [16] the test system is Canis familiaris. Put plainly: Compound was tested for diuretic activity in dogs at 5 mg/kg dose after intravenous administration measured as microequivalent of Cl-/minute; 7/1385 (Control/Drug treated). It counts as functional, Canis lupus familiaris, Urine. In a few lines: as §1
The nature of test [17]: Activity is measured as ratio of clearance of urate / […] at […]; Curate/Cinulin. In kind it is functional. In a few lines:
(§5)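 Inulin iv gave GFR, and urate clearance was measured by AutoAnalyzer. Controls came from three 20-min periods. Aqueous compound was given orally by nasal catheter, and the response was averaged over eight 15-20 min periods. Values are treatment minus control from single experiments.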

The test system of test [18] is Pan troglodytes. Kind of test: Compound was tested for natriuretic activity in chimpanzee measured as microequivalent of Na+/minute at 10 mg/kg; mequiv of Na. It counts as functional. Put shortly: as §2
A short description of test [19]: Activity is measured as ratio of clearance of urate / […] at 0.0312 mg/kg; Curate/Cinulin. In kind it is functional. In a few lines:
as §5

For test [20], the system named is Pan troglodytes. Kind of test: Compound was tested for natriuretic activity in chimpanzee measured as microequivalent of Na+/minute at 1.0 mg/kg dose; mequiv of Na. In kind it is functional. In a few lines: as §2
Test [21] can be described thus: Activity is measured as ratio of clearance of urate / […] at 1.0 mg/kg dose; Curate/Cinulin. In kind it is functional. In a few lines:
as §5

The nature of test [22]: Activity is measured as ratio of clearance of urate / […] at 10 mg/kg; Curate/Cinulin. It counts as functional. Put shortly:
as §5

The test system of test [23] is Pan troglodytes. Kind of test: Compound was tested for natriuretic activity in chimpanzee measured as microequivalent of Na+/minute at 0.0312 mg/kg; mequiv of Na. It counts as functional. Put shortly:
as §2

The species entered for test [24] is Pan troglodytes. Put plainly: Compound was tested for natriuretic activity in chimpanzee measured as microequivalent of Na+/minute at […]; mequiv of Na. In kind it is functional. In a few lines: as §2
Test [25] is described as follows: Activity is measured as ratio of clearance of urate / […] at 0 mg/kg; Curate/Cinulin. In kind it is functional. Put shortly:
as §5

In test [26] the test system is Pan troglodytes. Put plainly: Compound was tested for natriuretic activity in chimpanzee measured as microequivalent of Na+/minute at 0 mg/kg; mequiv of Na. It counts as functional. In a few lines:
as §2

In test [27] the test system is Pan troglodytes. Kind of test: Compound was tested for natriuretic activity in chimpanzee measured as microequivalent of Na+/minute at 1 mg/kg; mequiv of Na. It counts as functional. In a few lines: as §2

This is an account of results in ChEMBL document CHEMBL1121663, “(Acylaryloxy)acetic acid diuretics. 3. 2,3-Dihydro-5-acyl-2-benzofurancarboxylic acids, a new class of uricosuric diuretics” (1981).

Molecules are shown by their SMILES. “And” between values parts separate entries of the source, which are not always exact repeats. Equal entries are not always repeated.

With `O=C(O)c1cc2cc(C(=O)c3cccs3)c(Cl)c(Cl)c2o1`, the K+ excretion in the test with Canis familiaris [1] was found to be 19 µequiv/min. For the same compound, the Oral activity in the test on Pan troglodytes [2] is recorded as 396; with Rattus norvegicus [3] it was 131; with Canis familiaris [4] it was 9.8; in the test on Rattus norvegicus [5], 88; with Rattus norvegicus [6], 32; in the test with Canis familiaris [9], 1.6. In addition, the Oral activity in the test on Canis familiaris [11] amounted to 6.9; in the test with Rattus norvegicus [12], 62. Also, the Urine volume in the test on Canis familiaris [7] was 270 mL. The Cl- excretion with Canis familiaris [8] came out at 510 µequiv/min. In addition, the Ratio in test [10] worked out at 0.061.

Turning to `O=C(c1ccco1)c1cc2c(c(Cl)c1Cl)OC(C(=O)O)C2` (centres undefined), the Oral activity in the test with Rattus norvegicus [3] was found to be 322; in the test on Rattus norvegicus [5], 218; with Rattus norvegicus [6], 69; in the test with Rattus norvegicus [12], 150.

`O=C(c1cccs1)c1cc2c(c(Cl)c1Cl)OC(CO)C2` (centres undefined): the Oral activity with Rattus norvegicus [3] is given as 72; in the test on Rattus norvegicus [5], 68; in the test with Rattus norvegicus [6], 16; in the test with Rattus norvegicus [12], 45.

For `O=C(c1cccs1)c1cc2c(c(Cl)c1Cl)OC(c1nnn[nH]1)C2` (centres undefined), the Oral activity amounted to 29 in the test on Rattus norvegicus [3], 16 with Rattus norvegicus [5], 13 in the test with Rattus norvegicus [6] and 16 in the test with Rattus norvegicus [12].

Consider `N#CC1Cc2cc(C(=O)c3cccs3)c(Cl)c(Cl)c2O1` (centres undefined), for which the Oral activity in the test on Rattus norvegicus [3] was 8; in the test on Rattus norvegicus [5], 10; in the test on Rattus norvegicus [6], 6; with Canis familiaris [13], 2.2; in the test with Canis familiaris [14] it was 1; in the test on Canis familiaris [15] it was 1.1. Moreover, the Oral activity in the test on Rattus norvegicus [12] came to 9. In the test with Canis familiaris [7], this compound returned a Urine volume of 190 mL.

Turning to `NNC(=O)C1Cc2cc(C(=O)c3cccs3)c(Cl)c(Cl)c2O1` (centres undefined), the Oral activity in the test on Rattus norvegicus [3] was found to be 140; in the test on Rattus norvegicus [5], 89; in the test on Rattus norvegicus [6] it was 34; in the test with Rattus norvegicus [12] it was 81.

With `O=C(c1cccs1)c1cc2c(c(Cl)c1Cl)O[C@H](C(=O)O)C2`, the Oral activity in the test with Pan troglodytes [2] is recorded as 1451; with Rattus norvegicus [3] it was 339; in the test with Canis familiaris [4], 53.7; with Rattus norvegicus [5], 283; in the test on Rattus norvegicus [6], 177; in the test with Canis familiaris [9], 8.3. In addition, the figures for the Oral activity in the test with Canis familiaris [11] and in the test on Rattus norvegicus [12] were 46 and 251, respectively. In the test with Canis familiaris [16], the Cl- excretion is 1380 µequiv/min. Also, the Urine volume in the test on Canis familiaris [7] is 501 mL. Besides, the Ratio in test [10] is listed as 0.132.

For `NC(=O)C1Cc2cc(C(=O)c3cccs3)c(Cl)c(Cl)c2O1` (centres undefined), the Oral activity was determined as 25 with Rattus norvegicus [3]; 3 in the test on Canis familiaris [4]; 11 in the test on Rattus norvegicus [5]; 7 in the test with Rattus norvegicus [6]; 3 in the test with Canis familiaris [13]; 2.1 in the test on Canis familiaris [14]. Besides, the Oral activity with Canis familiaris [15] is 1.7; in the test on Canis familiaris [9] it was 1.7; with Canis familiaris [11], 2.1; with Rattus norvegicus [12], 9. In the test with Canis familiaris [7], this compound returned a Urine volume of 229 mL.

Regarding `O=C(c1cccs1)c1cc2c(c(Cl)c1Cl)O[C@@H](C(=O)O)C2` [listing 1 of 2 here], the Ratio in test [17] was found to be 0.157.

On to `O=C(c1cccs1)c1cc2c(c(Cl)c1Cl)O[C@@H](C(=O)O)C2` [listing 2 of 2 here], for which the Oral activity was 622 and 482 in the test with Pan troglodytes [18]; 540 in the test on Pan troglodytes [20]; 256 in the test on Pan troglodytes [23]; 492 in the test listed under Pan troglodytes [24]; 26 in the test on Pan troglodytes [26]; 711 and 637 with Pan troglodytes [27]. Further, the Ratio is 0.01 in [19]; -0.019 in [21]; 0.376 and 0.358 in test [22]; 0.013 in test [25].
